{"data": "Measurements from different studies", "target": "Serine/threonine-protein kinase 3 (STK3, Homo sapiens, UniProt Q13188)", "Residues used in one study (Q13188 1-491)": "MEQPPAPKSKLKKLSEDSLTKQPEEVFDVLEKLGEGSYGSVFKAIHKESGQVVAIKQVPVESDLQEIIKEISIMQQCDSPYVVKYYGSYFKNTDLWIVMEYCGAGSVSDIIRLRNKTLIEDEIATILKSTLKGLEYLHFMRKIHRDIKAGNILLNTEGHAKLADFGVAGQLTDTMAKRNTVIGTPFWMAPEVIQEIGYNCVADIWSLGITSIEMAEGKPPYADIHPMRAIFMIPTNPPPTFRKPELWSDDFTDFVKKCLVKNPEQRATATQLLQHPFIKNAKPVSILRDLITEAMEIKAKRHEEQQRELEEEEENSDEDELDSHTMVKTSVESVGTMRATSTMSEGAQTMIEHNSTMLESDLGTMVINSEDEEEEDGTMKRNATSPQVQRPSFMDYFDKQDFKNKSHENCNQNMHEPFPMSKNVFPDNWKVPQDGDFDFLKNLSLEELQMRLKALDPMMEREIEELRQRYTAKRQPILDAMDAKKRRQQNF", "note": "Compare with care: the assays were run in different laboratories."}
{"assay": "cell-free assay, competition with immobilised ligand", "setting": "1 µM", "endpoint": "remaining binding", "value": "100%", "SMILES": "Cc1cc(-n2nc(Cc3cc(F)cc(C(F)(F)F)c3)nc2C)ccc1C(N)=O"}
{"assay": "enzyme activity, inhibitor", "setting": "1 µM", "endpoint": "inhibition", "value": "1%", "SMILES": "COc1cc2ncnc(Nc3ccc(Oc4ccccc4)c(C)c3C)c2cc1OC"}
{"assay": "enzyme activity, inhibitor", "setting": "10 µM", "endpoint": "inhibition", "value": "4.2%", "SMILES": "CNc1cccc2cc(C(=O)Nc3ccc(C(=O)O)cc3)c(=O)[nH]c12"}
{"assay": "enzyme activity, inhibitor, radiometric", "setting": "1 µM", "endpoint": "activity vs control", "value": "75%", "SMILES": "FC(F)(F)Oc1cccc(-c2cnc3ccc(-c4ccncc4)nn23)c1"}
{"assay": "cell-free assay", "setting": "0.5 µM", "endpoint": "remaining signal", "value": "94.4%", "SMILES": "Cc1ccc(NC(=O)c2ccc(CN3CCN(C)CC3)cc2)cc1Nc1nc(-c2cccnc2)cs1"}
{"assay": "cell-free assay, inhibitor", "setting": "10 µM", "endpoint": "inhibition", "value": "4%", "SMILES": "Cc1ccc(Nc2nccc(N(C)c3ccc4c(C)n(C)nc4c3)n2)cc1S(N)(=O)=O"}
{"assay": "cell-free assay, competition with immobilised ligand", "setting": "1 µM", "endpoint": "remaining binding", "value": "94%", "SMILES": "NS(=O)(=O)c1cc(NC(=O)C2(c3ccccc3Cl)CC2)ccc1Oc1cccc(Cl)c1"}
{"assay": "thermal stability, DSF", "setting": "10 µM", "endpoint": "ΔTm", "value": "-0.2 °C", "SMILES": "CN1CCC2(CC1)NC(=O)c1c(c3ccc(Cl)c(Cl)c3n1C)C2C#N (racemic)"}
{"assay": "cell-free assay, competition with immobilised ligand", "setting": "1 µM", "endpoint": "remaining binding", "value": "100%", "SMILES": "CC1=C(C#N)C(c2ccc3c(c2)c(NC(=O)c2ccccc2C)nn3C)C(C#N)=C(C)N1"}
{"assay": "thermal stability, DSF", "setting": "10 µM", "endpoint": "ΔTm", "value": "1.9 °C", "SMILES": "Cn1c2c(Cl)c(Cl)ccc2c2cc[nH]c(=O)c21"}
{"assay": "enzyme activity, inhibitor", "setting": "0.1 µM", "endpoint": "activity vs control", "value": "98%", "SMILES": "Cc1cc(NC(=O)c2cccc3cc(-c4cccc5[nH]nc(N)c45)ccc23)ccc1F"}
{"assay": "enzyme activity, inhibitor", "setting": "1 µM", "endpoint": "remaining activity", "value": "97%", "SMILES": "COc1cc(Cl)c(C(=O)N[C@@H](CN[C@H]2CC[C@@H](N)CC2)Cc2ccc(C#N)cc2)cc1-c1ccc(CN[C@H](C)c2ccc(C)cc2)o1"}
{"assay": "enzyme activity, inhibitor, radiometric", "setting": "10 µM", "endpoint": "remaining activity", "value": "30%", "SMILES": "COc1cc(Nc2cnc(C#N)c(O[C@H](C)CN(C)C)n2)ncc1-c1cnn(C)c1"}
{"assay": "thermal stability, DSF", "setting": "10 µM", "endpoint": "ΔTm", "value": "0.4 °C", "SMILES": "Cn1c2c(c3ccc(Cl)c(Cl)c31)C(C#N)C1(CCCC1)NC2=O (centres unmarked)"}
{"assay": "enzyme activity, inhibitor", "setting": "10 µM", "endpoint": "remaining activity", "value": "115%", "SMILES": "Oc1cccc(-c2nc(N3CCOCC3)c3oc4ncccc4c3n2)c1"}
{"assay": "thermal stability, DSF", "setting": "10 µM", "endpoint": "ΔTm", "value": "-0.5 °C", "SMILES": "Cn1c2c(c3ccccc31)C(C#N)C(C)(C)NC2=O (centres unmarked)"}
{"assay": "cell-free assay, inhibitor", "setting": "0.3 µM", "endpoint": "inhibition", "value": "7%", "SMILES": "CNC(=O)c1cc(Oc2ccc(NC(=O)Nc3ccc(Cl)c(C(F)(F)F)c3)cc2)ccn1"}
{"assay": "cell-free assay, competition with immobilised ligand", "setting": "1 µM", "endpoint": "remaining binding", "value": "100%", "SMILES": "COc1ccc2cc(OCC3(C(=O)O)CN(C(=O)c4ccc(F)cc4)C3)ccc2c1"}
{"assay": "enzyme activity, inhibitor", "setting": "1 µM", "endpoint": "activity vs control", "value": "78%", "SMILES": "Cc1ccc(C(=O)NCc2ccsc2)cc1C#Cc1cn(C(C)C)c2ncnc(N)c12"}
{"assay": "enzyme activity, inhibitor", "setting": "0.1 µM", "endpoint": "inhibition", "value": "-0.5%", "SMILES": "CC/C(=N\\NC(=O)NCc1cccc(O)c1)c1ccc(O)c(C)c1O"}
{"assay": "enzyme activity, inhibitor", "setting": "10 µM", "endpoint": "remaining activity", "value": "93.9%", "SMILES": "Cc1sc(C(=O)NC2COC2)cc1-n1cc(NC(=O)Nc2c(F)cccc2Cl)cn1"}
{"assay": "cell-free assay", "setting": "0.5 µM", "endpoint": "remaining signal", "value": "90.7%", "SMILES": "O=C1NC(=O)c2cc(Nc3ccc(F)cc3)c(Nc3ccc(F)cc3)cc21"}
{"assay": "enzyme activity, inhibitor", "setting": "1 µM", "endpoint": "inhibition", "value": "< 10%", "SMILES": "CCCS(=O)(=O)Nc1ccc(F)c(C(=O)c2c[nH]c3ncc(-c4ccc(Cl)cc4)cc23)c1F"}
{"assay": "enzyme activity, inhibitor, radiometric", "setting": "1 µM", "endpoint": "remaining activity", "value": "94%", "SMILES": "CC(C)(C)c1nc(-c2cccc(NS(=O)(=O)c3c(F)cccc3F)c2F)c(-c2ccnc(N)n2)s1"}
{"assay": "cell-free assay, competition with immobilised ligand", "setting": "1 µM", "endpoint": "remaining binding", "value": "92%", "SMILES": "N#CC1(c2ccccn2)CCN(Cc2cc(C(=O)N3CCCC3)c(=O)n3ccccc23)CC1"}
{"assay": "enzyme activity, inhibitor", "setting": "10 µM", "endpoint": "remaining activity", "value": "97%", "SMILES": "Nc1nc(NC2CCCCC2)sc1C(=O)c1ccccc1"}
{"assay": "cell-free assay", "setting": "0.5 µM", "endpoint": "remaining signal", "value": "24.8%", "SMILES": "CCN(CC)CCNC(=O)c1c(C)[nH]c(/C=C2\\C(=O)Nc3ccc(F)cc32)c1C"}
{"assay": "thermal stability, DSF", "setting": "10 µM", "endpoint": "ΔTm", "value": "-0.1 °C", "SMILES": "Cn1c2c(c3ccc(Cl)c(Cl)c31)C(C#N)C1(CCOCC1)NC2=O (centres unmarked)"}
{"assay": "enzyme activity, inhibitor", "setting": "10 µM", "endpoint": "remaining activity", "value": "92%", "SMILES": "FC(F)c1nc2ccccc2n1-c1nc(N2CCOCC2)nc(N2CCOCC2)n1"}
{"assay": "enzyme activity, inhibitor", "setting": "10 µM", "endpoint": "remaining activity", "value": "40%", "SMILES": "Nc1nc(Nc2ccccc2)sc1C(=O)c1c(F)cccc1F"}
{"assay": "cell-free assay", "setting": "0.5 µM", "endpoint": "remaining signal", "value": "40.9%", "SMILES": "N#CCCc1ccc2c(c1)-c1[nH]c3ccc([N+](=O)[O-])cc3c1CC(=O)N2"}
{"assay": "cell-free assay, competition with immobilised ligand", "setting": "1 µM", "endpoint": "remaining binding", "value": "84%", "SMILES": "C[C@H](c1cccc(C#N)c1)n1cc(Cl)cc(C(N)=O)c1=N"}
{"assay": "target engagement in cells, inhibitor, chemoproteomics", "test system": "Huh-7", "setting": "1 µM", "endpoint": "inhibition", "value": "-58.9%", "SMILES": "CCN1CCN(Cc2ccc(NC(=O)c3ccc(C)c(Oc4ccnc5[nH]ccc45)c3)cc2C(F)(F)F)CC1"}
{"assay": "thermal stability, DSF", "setting": "10 µM", "endpoint": "ΔTm", "value": "0.3 °C", "SMILES": "Cn1c2c(c3ccc(Cl)c(Cl)c31)C(C#N)C1(CCNCC1)NC2=O (racemic)"}
{"assay": "cell-free assay, competition with immobilised ligand", "setting": "1 µM", "endpoint": "remaining binding", "value": "92%", "SMILES": "CO[C@@H](C)c1c(Nc2ccc([C@H](N(C)C(=O)C3CCS(=O)(=O)CC3)C(F)(F)F)cc2)cnc2cc(Cl)nn12"}
{"assay": "cell-free assay", "setting": "10 µM", "endpoint": "remaining signal", "value": "63%", "SMILES": "Cc1ccc(NC(=O)c2ccc(C)c(C(F)(F)F)c2)cc1C#Cc1nn(C2CCC(O)CC2)c2ncnc(N)c12 (centres unmarked)"}
{"assay": "cell-free assay, competition with immobilised ligand", "setting": "1 µM", "endpoint": "remaining binding", "value": "100%", "SMILES": "O=C(Nc1cccnn1)N1CCC(=Cc2cccc(Oc3ccc(C(F)(F)F)cn3)c2)CC1"}
{"assay": "enzyme activity, inhibitor", "setting": "2 µM", "endpoint": "inhibition", "value": "43%", "SMILES": "CNCc1ccc(-c2cc(-c3nc(-c4ccc(S(=O)(=O)C(C)C)cc4)cnc3N)on2)cc1"}
